Converted amounts (≈) assume the structure as drawn. The source made the active and inactive calls.
Legend:
[1] = Aqueous solubility of the compound in PBS buffer; format: physicochemical
[2] = biological target: Neuronal acetylcholine receptor subunit alpha-7 (Homo sapiens) (UniProt P36544); assay: Positive allosteric modulation of human alpha7 nAChR expressed in Xenopus laevis oocytes assessed as acetyl choline-evoked currents at 10 uM at -80 mV holding potential prtreated for 2 mins followed by co-treatment with acetyl choline by electrophysiology method relative to acetyl choline; format: cell-based
Chain of Neuronal acetylcholine receptor subunit alpha-7 (Homo sapiens) (P36544 whole entry): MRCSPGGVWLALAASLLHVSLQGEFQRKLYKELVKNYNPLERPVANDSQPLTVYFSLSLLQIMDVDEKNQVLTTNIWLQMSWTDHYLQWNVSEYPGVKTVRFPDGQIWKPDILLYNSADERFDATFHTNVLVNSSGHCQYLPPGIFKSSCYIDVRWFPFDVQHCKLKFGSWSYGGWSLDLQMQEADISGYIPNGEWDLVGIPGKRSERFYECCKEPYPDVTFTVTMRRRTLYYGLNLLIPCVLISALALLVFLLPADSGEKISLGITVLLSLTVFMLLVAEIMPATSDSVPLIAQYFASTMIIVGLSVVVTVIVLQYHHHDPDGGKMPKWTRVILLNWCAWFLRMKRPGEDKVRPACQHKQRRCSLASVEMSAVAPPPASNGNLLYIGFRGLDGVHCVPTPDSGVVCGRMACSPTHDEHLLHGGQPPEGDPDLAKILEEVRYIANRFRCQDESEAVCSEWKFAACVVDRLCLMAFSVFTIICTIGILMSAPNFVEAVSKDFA
Summary of the method: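 Defolliculated Xenopus laevis oocytes were injected with 5 ng α7 cRNA and recorded 2–3 days later at 22°C, -80 mV. Compound (10 μM) was bath-preapplied for 2 min, then co-applied with 200 μM ACh by fast pipette application for 0.6 s. Peak current is expressed relative to the ACh-alone control (100%).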

[3] = Permeability across apical to basolateral side in human Caco2 cells; format: ADME, cell-based; settings: Caco-2, read-out: permeability
Rattus norvegicus [4] = assay: Analgesic activity in CFA-induced paw inflammation Wistar rat model assessed as increase in paw withdrawal latency at 10 mg/kg, iv administered at 24 hrs post CFA injection measured at 30 mins post compound administration; format: functional, organism-based
Summary of the method: (§1)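 Male Wistar rats (250–300 g). CFA emulsion (1:1 oil/saline, 0.5 mg/ml, 50 μl) was injected intraplantar into the hind paw. 24 h later, compound was dissolved in DMSO, diluted in 0.9% saline (final DMSO 2,5%) and given iv at 10 mg/kg in 0,5 ml. Paw withdrawal latency was measured on a dynamic plantar aesthesiometer (ramp 2.5 g/s, 50 g cutoff), as the mean of three readings per time point, for up to 4 h; n ≥ 6 rats/group, two-way ANOVA with Bonferroni.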

Rattus norvegicus [5] = assay: Analgesic activity in CFA-induced paw inflammation Wistar rat model assessed as increase in paw withdrawal latency at 10 mg/kg, iv administered at 24 hrs post CFA injection measured at 1 hr post compound administration; format: functional, organism-based; summary of the method: as §1

| Activity [2] [%] | SMILES | further results |
| --- | --- | --- |
| 666 | O=C(CCc1ccc(O)cc1)c1cc(O)ccc1O | solubility ([1]; PBS buffer, read-out: solubility): 160 µM (≈ 41.3 µg/mL); Papp A→B [3]: 33.5 ×10⁻⁶ cm/s |
| 24.7 | CC(C)C(N)C(=O)N1CCC[C@H]1C(=O)NC(C(=O)Oc1ccc(CCC(=O)c2cc(O)ccc2O)cc1)C(C)C (stereo in doubt) | Activity (Rattus norvegicus [5]): Active |
| 24.5 | CC(C)C(N)C(=O)NC(C(=O)Oc1ccc(/C=C/C(=O)c2cc(O)ccc2O)c(O)c1)C(C)C (stereo in doubt) | – |
| 26.7 | CC(C)C(N)C(=O)NC(C(=O)Oc1ccc(CCC(=O)c2cc(O)ccc2O)c(O)c1)C(C)C (stereo in doubt) | – |

The next lines start with the compound.

| SMILES | Activity [2] [%] | further results |
| --- | --- | --- |
| O=C(CCc1ccc(O)cc1O)c1cc(O)ccc1O | 989 | – |
| Br.CC(C)C(N)C(=O)NC(C(=O)Oc1ccc(CCC(=O)c2cc(O)ccc2O)cc1)C(C)C (stereo in doubt) | 14.7 | solubility ([1]; buffer): Soluble; Activity (Rattus norvegicus [4]): Active; Activity (Rattus norvegicus [5]): inactive |
| Br.CC(C)C(N)C(=O)N1CCC[C@H]1C(=O)NC(C(=O)Oc1ccc(CCC(=O)c2cc(O)ccc2O)c(O)c1)C(C)C (stereo in doubt) | 25.3 | solubility ([1]; buffer): Soluble |

From ChEMBL document CHEMBL4138200, “Amino acid and peptide prodrugs of diphenylpropanones positive allosteric modulators of α7 nicotinic receptors with analgesic activity” (Eur J Med Chem, 2018)
